Results on seven molecules are retold here after PubChem BioAssay.

Assay [1] in a line: inhibitors of TNFa-induced NFkB p65 translocation, primary screen, imaging, HUVEC, MLSMR starter and 10KST1 sets (AID 438;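 active = inhibition above 20% together with a positive visual image hit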;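 note: compound added about 3h40 before a 20 min TNFalpha stimulation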;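 for inhibition: signal is the nuclear over cytoplasmic p65 intensity ratio per well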). The settings on record: HUVEC TNFa-induced p65 nuclear translocation; cell count: measured here: nuclei count (cytotoxicity indicator), at 2.08 µM; inhibition: at 2 µM, stronger effect = higher value, 0% TNFa-plus-vehicle, 100% no-TNFa wells.
A short description of assay [2]: endothelial E-selectin expression blockers – imaging, HUVEC, immunofluorescence, MLSMR starter and 10KST1 sets, primary screen (AID 487).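 For inhibition: signal is fraction of cell area covered by stained E-selectin grains.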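 For nuclei count: 100% = median nuclei count of all wells on the same plate.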 The conditions noted are these: HUVEC TNFalpha-induced E-selectin immunofluorescence imaging, at 2 µM; inhibition: stronger effect = higher value; nuclei count: measured here: cell number, toxicity.
Assay [3] in a line: Primary imaging screen for DUSP6 inhibitors that restore phospho-Erk in transfected HeLa cells, chemical complementation (AID 609;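 active = compounds giving at least 50% inhibition in the cell-based MKP-3 phosphatase rescue imaging test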;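 for inhibition: phospho-Erk level distribution per well compared with pooled transfected vehicle control wells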). The settings on record: HeLa MKP-3 transfected, phospho-Erk imaging KS statistic, at 10 µM, cells stimulated with TPA for 15 min.
For assay [4], the target named is Dual specificity protein phosphatase 6 (Homo sapiens) (UniProt Q16828). Described as above. The conditions noted are these: HeLa MKP-3 transfected, phospho-Erk imaging KS statistic; at 10 µM; stronger effect = higher value; cells stimulated with TPA for 15 min.
Sequence of Dual specificity protein phosphatase 6 (Homo sapiens) (Q16828 whole entry, looked up): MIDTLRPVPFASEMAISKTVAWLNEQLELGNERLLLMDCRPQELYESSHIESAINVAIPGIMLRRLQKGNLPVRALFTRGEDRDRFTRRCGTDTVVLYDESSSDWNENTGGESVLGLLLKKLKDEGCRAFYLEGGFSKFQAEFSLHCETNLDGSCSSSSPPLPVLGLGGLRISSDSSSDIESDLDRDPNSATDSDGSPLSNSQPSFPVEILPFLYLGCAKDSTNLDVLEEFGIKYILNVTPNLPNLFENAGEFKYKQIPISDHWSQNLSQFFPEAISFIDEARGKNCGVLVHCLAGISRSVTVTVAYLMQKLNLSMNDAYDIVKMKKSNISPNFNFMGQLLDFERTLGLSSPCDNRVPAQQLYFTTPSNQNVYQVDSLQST
The target of assay [5] is Voltage-gated potassium channel subunit beta-2 (Rattus norvegicus) (UniProt P62483). The assay can be described thus: inhibitors of rat Kvbeta2 reductase activity – biochemical, NADPH fluorescence, primary screen (AID 622;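 active = fluorescence slope higher than the sample average by over 3 SD, cut at about -0.22 in these data, passing the limit was not always enough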;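 note: slope of raw intensity against log time taken from 70 to 1610 s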). The settings on record: recombinant KvBeta, 4-cyanobenzaldehyde reduction, at 10 µM, stronger effect = higher value.
Sequence of Voltage-gated potassium channel subunit beta-2 (Rattus norvegicus) (P62483 whole entry, looked up): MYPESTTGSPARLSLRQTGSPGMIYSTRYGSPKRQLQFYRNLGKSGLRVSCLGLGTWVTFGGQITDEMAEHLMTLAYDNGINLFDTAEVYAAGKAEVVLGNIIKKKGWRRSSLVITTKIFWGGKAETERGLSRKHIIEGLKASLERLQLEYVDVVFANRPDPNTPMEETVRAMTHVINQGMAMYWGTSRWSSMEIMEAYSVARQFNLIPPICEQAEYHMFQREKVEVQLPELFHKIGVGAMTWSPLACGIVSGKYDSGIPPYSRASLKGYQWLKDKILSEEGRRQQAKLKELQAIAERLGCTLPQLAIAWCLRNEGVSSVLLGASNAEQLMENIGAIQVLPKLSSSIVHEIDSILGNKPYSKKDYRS
Assay [6] shares this target. Nature of the assay: enhancers of rat Kvbeta2 NADPH turnover – biochemical, NADPH fluorescence, primary screen (AID 623;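 active = NADPH fluorescence slope more negative than the mean of all samples by about 3 SD, 99.7% confidence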;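 note: fluorescence intensity change per second fitted from 20 to 320 s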). The conditions noted are these: Recombinant KvBeta, NADPH fluorescence decrease slope, 10 min; at 10 µM; stronger effect = lower value.
The target in assay [7] is Alpha-2C adrenergic receptor (Homo sapiens) (UniProt P18825). The assay can be described thus: compounds altering alpha2C-coupled GIRK flux – cell-based, HEK293 alpha2C/GIRK1/2, thallium flux, primary screen (AID 624;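 active = fluorescence slope after compound addition differing from the mean of all screened samples at 99.7% confidence, in either direction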;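 note: slope of fluorescence ratio to pre-addition baseline per second over 15 to 24 s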). The conditions noted are these: thallium flux BTC fluorescence, at 10 µM, actives lie on both sides.
Sequence of Alpha-2C adrenergic receptor (Homo sapiens) (P18825 whole entry, looked up): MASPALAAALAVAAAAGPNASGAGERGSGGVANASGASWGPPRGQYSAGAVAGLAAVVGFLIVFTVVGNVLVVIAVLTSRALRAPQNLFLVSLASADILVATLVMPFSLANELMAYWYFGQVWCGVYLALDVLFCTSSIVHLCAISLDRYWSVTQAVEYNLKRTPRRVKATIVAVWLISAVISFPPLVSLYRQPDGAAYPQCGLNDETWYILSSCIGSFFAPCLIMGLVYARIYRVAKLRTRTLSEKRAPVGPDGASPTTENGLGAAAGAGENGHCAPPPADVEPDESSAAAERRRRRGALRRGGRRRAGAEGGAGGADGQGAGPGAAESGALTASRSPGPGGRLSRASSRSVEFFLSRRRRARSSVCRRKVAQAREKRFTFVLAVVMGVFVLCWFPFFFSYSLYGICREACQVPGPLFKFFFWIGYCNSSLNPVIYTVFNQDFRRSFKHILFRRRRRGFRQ
A short description of assay [8]: inhibitors of larval lipid processing in zebrafish, primary screen, whole organism, PED6 fluorescence, gall bladder and intestine (AID 686;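 active = a full or partial loss of lipid-probe fluorescence in the fish gall bladder, intestine or both, judged by eye; inactive = no fluorescence loss, or compound toxic to the fish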;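 note: larvae 5 to 7 days old with five fish per well; signal comes from phospholipase A2 cleavage of quenched PED6 carried via bile; overnight exposure to compound and PED6 before scoring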). The conditions noted are these: Zebrafish larvae PED6 lipid processing, fluorescence scoring; screened at 20 µM (by protocol). An outline of the steps: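 Test system – live zebrafish larvae aged 5-7 days, whole organism · Buffer or medium – E3 fish medium · Reagent – quenched phospholipase substrate PED6, 100 nM final, ingested by larvae · Doses – 20 µM single dose · Incubation – overnight compound and PED6 incubation · Technique – visual fluorescence microscopy scoring of gall bladder, gut · Read-out basis – visual per-well fluorescence inhibition score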

Assay [9] can be described thus: loss of swimming-algae plug formation – whole organism, Chlamydomonas reinhardtii, WT vs cilia-less mutant, absorbance, 96-well, primary screen (AID 463189;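 active = inhibition at or above 50% relative to wild type and mutant plate controls; inactive = inhibition below 50%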;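 note: 0% = wild type cc124 cells in DMSO and 100% = ciliumless bld1 mutant cells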). The settings on record: Chlamydomonas reinhardtii gravitaxis, OD600 absorbance, 2 days; at 10 µM; stronger effect = higher value.
The mark [10] stands for this setting: measured here: cell density z-score.
Setting [11] is: measured here: nuclear c-Myc green intensity z-score.
[12] abbreviates: measured here: nuclear pErk red intensity z-score, stronger effect = higher value.

Active and inactive are the calls of the source.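 Rule for the calls, unless noted: active = visually confirmed hit in the image check and inhibition above 20%; inconclusive = visually confirmed hit but inhibition not above 20%; inactive = no visual hit in the image check.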

A word on the inhibition: it is the relative decrease from the control value, in per cent. For the molecule `CCCCNC(=O)c1cc2n(n1)C(C(F)(F)F)CC(c1ccccc1)N2` (stereo unspecified), in assay [1], the cell count turned out to be 519. For the same molecule, the inhibition in assay [1] was -6.4% (inactive); in assay [2], -41.1% (inactive); in [4] it was 1.75% (inactive); in assay [9] it was -3.15% (inactive). This molecule gave a nuclei count in assay [2] of 107%. For the same molecule, the z-score in assay [3] (setting [10]) is -0.754; in assay [3] (setting [11]), -0.242; in [3] (setting [12]), 0.464. In addition, the fluorescence slope in [5] is -0.529 (inactive). Also, in assay [6], the NADPH fluorescence slope was -5.9e-05 (inactive). Further, the slope in assay [7] is 0.00405 (inactive). In addition, the molecule was classed as inactive in assay [8].
Take `Cc1cccc(Nc2ncnc3ccccc23)c1`: the cell count in [1] is 458. Besides, the inhibition in assay [1] was -5.2% (inactive); in assay [2] it was -1% (inactive); in [4], 18.2% (inactive); in [9], 2.93% (inactive). In assay [2], this molecule yielded a nuclei count of 123%. The z-score in [3] (setting [10]) is -0.619; in assay [3] (setting [11]) it was 0.167; in assay [3] (setting [12]), -0.509. Besides, the fluorescence slope in [5] was -0.519 (inactive). In addition, in [6], the NADPH fluorescence slope was -6.7e-05 (inactive). For the same molecule, the slope in assay [7] is 0.00506 (inactive). In assay [8], the outcome was inactive.
As for `CN(C)CCNc1nc(-c2ccco2)c2c(c1C#N)CC(C)(C)OC2`, the cell count in [1] is 621. The inhibition was -14.2% (inactive) in [1], -15.8% (inactive) in [2], 1.48% (inactive) in assay [4] and 17.6% (inactive) in assay [9]. The molecule also gave a nuclei count in [2] of 164%. In addition, the z-score in [3] (setting [10]) was -0.37; in assay [3] (setting [11]) it was -0.517; in [3] (setting [12]), 0.864. In [5], the fluorescence slope was -0.34 (inactive). Moreover, the NADPH fluorescence slope in assay [6] is -5.5e-05 (inactive). Also, in assay [7], the slope is 0.00509 (inactive). Besides, in assay [8], the molecule was classed as inactive.
On to `CC(C)OC(=O)c1nn2c(C(F)(F)F)cc(-c3ccc(Br)o3)nc2c1Br`, for which the cell count in assay [1] was 519. Moreover, the inhibition in [1] was -4.9% (inactive); in [2], 5.6% (inactive); in assay [4], -9.7% (inactive); in assay [9], 18.5% (inactive). The nuclei count in assay [2] worked out at 127%. Moreover, the z-score in assay [3] (setting [10]) was -1.28; in [3] (setting [11]), -0.277; in assay [3] (setting [12]) it was 1.66. Also, the fluorescence slope in assay [5] was -0.29 (inactive). Moreover, the NADPH fluorescence slope in assay [6] is -4.3e-06 (inactive). Besides, in [7], the slope is 0.00144 (inactive). For the same molecule, the molecule was called inactive in assay [8].
Turning to `CCOC(=O)Cn1c(SC)nc2sc3c(c2c1=O)CC(C)(C)OC3`, in assay [1], the cell count was found to be 655. Besides, the inhibition in assay [1] was -7.4% (inactive); in assay [2], 1.5% (inactive); in assay [4], -0.159% (inactive); in [9] it was -3.53% (inactive). The molecule further displayed a nuclei count in [2] of 179%. The figures for the z-score in assay [3] (setting [10]), in [3] (setting [11]) and in assay [3] (setting [12]) were 1.23, -1.44 and -0.342, respectively. The fluorescence slope in assay [5] was -0.459 (inactive). Besides, the NADPH fluorescence slope in [6] is -0.000276 (inactive). The slope in [7] was 0.00508 (inactive). Also, in assay [8], the molecule was called inactive.
On to `Cc1ccccc1-c1nn2c(-c3ccccc3)nnc2s1`, for which the cell count in assay [1] was 590. Also, the inhibition was -20% (inactive) in assay [1], -150% (inactive) in assay [2], -2.47% (inactive) in [4] and 92.9% (active) in assay [9]. In addition, the nuclei count in assay [2] was 149%. Besides, the results for the z-score in assay [3] (setting [10]), in [3] (setting [11]) and in [3] (setting [12]) were 0.229, -1.66 and 0.142, respectively. In addition, in [5], the fluorescence slope is -0.451 (inactive). The NADPH fluorescence slope in [6] was -6e-05 (inactive). Moreover, the slope in assay [7] was 0.00655 (inactive). Moreover, in [8], the result was inactive.
Consider `Cc1ccc2[nH]c3c(N4CCCCCC4)ncnc3c2c1`, for which the cell count in [1] is 377. Besides, the inhibition in assay [1] is -11.4% (inactive); in assay [2], -85.7% (inactive); in [4], -3.5% (inactive); in assay [9], -9.6% (inactive). For the same molecule, the nuclei count in assay [2] was 159%. Also, the z-score is 1.13 in assay [3] (setting [10]), -0.284 in [3] (setting [11]) and -0.123 in [3] (setting [12]). Moreover, the fluorescence slope in assay [5] is -0.44 (inactive). Besides, the NADPH fluorescence slope in [6] is -0.000151 (inactive). Besides, the slope in assay [7] was 0.00355 (inactive). Besides, the call in [8] was inactive.
